Data reported in the M2OR odorant receptor database.

Tests used:
Settings in all cases: stereoisomer not certain
[1] = target: T1, UniProt Q8VGX8
T1 sequence (whole entry): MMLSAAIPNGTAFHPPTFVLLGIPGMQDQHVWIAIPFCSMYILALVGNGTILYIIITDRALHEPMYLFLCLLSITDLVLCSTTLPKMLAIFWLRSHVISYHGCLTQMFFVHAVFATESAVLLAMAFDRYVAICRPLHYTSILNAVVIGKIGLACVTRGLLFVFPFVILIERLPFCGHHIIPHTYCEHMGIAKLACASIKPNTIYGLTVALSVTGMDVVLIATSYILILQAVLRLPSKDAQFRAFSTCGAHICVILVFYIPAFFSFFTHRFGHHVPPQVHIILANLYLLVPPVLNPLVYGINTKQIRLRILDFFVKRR
Outline: (§1)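 Transient luciferase assays in mammalian cell lines were common, though methods varied by source. The values come from published papers and their supplementary material, with extra details from the original authors when needed. Responsive refers to a measured signal the original authors judged statistically different from baseline, and non-responsive (inactive) to the remainder.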

[2] = target: T2, UniProt Q8VGY6
T2 sequence (whole entry): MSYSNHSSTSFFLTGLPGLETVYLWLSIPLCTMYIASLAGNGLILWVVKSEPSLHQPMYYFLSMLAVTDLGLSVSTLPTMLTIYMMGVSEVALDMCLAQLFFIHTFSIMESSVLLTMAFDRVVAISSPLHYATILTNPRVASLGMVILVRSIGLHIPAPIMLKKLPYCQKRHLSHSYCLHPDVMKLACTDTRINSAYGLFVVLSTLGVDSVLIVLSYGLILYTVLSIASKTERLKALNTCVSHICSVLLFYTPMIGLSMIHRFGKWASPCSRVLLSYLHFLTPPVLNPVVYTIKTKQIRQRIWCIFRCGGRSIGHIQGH
Outline: as §1

[3] = target: T3, UniProt Q8VGZ2
T3 sequence (whole entry): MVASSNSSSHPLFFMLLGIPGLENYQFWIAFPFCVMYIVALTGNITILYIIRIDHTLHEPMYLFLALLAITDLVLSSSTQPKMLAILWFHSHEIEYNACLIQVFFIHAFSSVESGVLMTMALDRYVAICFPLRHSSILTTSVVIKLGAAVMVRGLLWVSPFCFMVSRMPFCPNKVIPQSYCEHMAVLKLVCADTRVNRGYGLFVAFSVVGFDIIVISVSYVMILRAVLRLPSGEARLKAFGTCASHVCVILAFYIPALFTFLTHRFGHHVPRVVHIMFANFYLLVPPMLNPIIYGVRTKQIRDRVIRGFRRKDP
Outline: as §1

[4] = target: T4, UniProt Q8VGZ7
T4 sequence (whole entry): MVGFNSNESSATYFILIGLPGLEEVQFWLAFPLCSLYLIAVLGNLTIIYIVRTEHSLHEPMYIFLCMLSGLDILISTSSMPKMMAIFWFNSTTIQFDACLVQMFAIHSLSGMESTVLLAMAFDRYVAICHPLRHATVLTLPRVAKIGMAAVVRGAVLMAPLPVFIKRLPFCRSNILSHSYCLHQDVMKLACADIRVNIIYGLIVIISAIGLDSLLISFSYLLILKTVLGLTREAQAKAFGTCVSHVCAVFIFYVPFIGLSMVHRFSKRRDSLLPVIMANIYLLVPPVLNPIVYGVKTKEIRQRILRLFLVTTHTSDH
Outline: as §1

[5] = target: T5, UniProt Q8VH10
T5 sequence (whole entry): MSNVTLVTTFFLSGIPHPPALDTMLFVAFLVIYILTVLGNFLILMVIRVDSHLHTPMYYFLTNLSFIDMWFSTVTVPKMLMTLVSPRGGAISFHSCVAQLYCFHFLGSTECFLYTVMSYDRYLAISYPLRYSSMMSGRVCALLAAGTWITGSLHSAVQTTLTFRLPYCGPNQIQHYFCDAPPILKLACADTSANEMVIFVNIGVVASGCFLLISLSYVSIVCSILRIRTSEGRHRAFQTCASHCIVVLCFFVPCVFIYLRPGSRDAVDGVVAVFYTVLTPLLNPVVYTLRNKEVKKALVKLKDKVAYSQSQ
Outline: as §1

[6] = target: T6, UniProt Q8VH16
T6 sequence (whole entry): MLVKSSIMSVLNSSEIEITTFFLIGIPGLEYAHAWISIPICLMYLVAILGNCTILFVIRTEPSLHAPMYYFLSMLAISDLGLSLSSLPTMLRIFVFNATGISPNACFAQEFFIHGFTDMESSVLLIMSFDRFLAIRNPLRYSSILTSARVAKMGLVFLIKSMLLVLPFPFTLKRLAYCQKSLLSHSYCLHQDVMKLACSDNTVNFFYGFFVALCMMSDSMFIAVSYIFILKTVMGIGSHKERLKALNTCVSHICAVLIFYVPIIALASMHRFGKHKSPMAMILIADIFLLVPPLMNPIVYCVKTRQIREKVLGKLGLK
Outline: as §1

[7] = target: T7, UniProt Q8VH20
T7 sequence (whole entry): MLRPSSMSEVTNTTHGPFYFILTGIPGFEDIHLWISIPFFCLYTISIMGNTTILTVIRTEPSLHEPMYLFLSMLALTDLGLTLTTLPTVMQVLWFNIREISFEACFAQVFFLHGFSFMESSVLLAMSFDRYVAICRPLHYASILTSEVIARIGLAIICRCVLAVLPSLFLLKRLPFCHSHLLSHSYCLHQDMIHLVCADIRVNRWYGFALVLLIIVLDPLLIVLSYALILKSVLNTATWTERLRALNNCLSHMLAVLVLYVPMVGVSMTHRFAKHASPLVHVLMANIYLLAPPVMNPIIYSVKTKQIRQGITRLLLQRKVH
Outline: as §1

[8] = target: T8, UniProt Q8VH21
T8 sequence (whole entry): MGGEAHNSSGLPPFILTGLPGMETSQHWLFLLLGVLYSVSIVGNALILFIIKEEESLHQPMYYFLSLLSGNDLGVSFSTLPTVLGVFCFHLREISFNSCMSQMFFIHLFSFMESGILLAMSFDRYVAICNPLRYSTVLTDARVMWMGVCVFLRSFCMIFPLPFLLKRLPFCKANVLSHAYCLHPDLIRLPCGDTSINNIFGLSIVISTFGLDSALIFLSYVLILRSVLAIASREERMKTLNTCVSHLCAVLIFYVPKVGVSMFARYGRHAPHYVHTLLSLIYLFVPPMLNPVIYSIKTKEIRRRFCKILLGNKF
Outline: as §1

[9] = target: T9, UniProt Q924H8
T9 sequence (whole entry): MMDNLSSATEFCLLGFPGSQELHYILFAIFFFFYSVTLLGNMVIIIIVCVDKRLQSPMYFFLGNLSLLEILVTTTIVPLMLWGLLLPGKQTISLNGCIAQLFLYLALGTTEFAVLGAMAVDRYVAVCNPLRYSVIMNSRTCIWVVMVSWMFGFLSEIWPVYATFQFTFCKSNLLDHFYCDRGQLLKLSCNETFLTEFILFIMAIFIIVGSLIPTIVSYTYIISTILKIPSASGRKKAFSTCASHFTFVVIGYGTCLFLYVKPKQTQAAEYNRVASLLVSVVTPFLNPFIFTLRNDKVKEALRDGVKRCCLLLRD
Outline: as §1

[10] = target: T10, UniProt Q9EPN9
T10 sequence (whole entry): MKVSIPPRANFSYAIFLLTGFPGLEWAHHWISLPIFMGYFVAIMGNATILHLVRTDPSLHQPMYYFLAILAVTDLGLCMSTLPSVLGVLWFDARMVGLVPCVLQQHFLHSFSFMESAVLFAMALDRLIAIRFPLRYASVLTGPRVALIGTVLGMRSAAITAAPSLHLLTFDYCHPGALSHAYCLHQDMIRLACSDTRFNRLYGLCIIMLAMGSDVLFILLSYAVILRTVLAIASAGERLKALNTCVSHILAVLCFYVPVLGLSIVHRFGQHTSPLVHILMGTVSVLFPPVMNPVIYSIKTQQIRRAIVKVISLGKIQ
Outline: as §1

[11] = target: UniProt Q9R0K2
Chain of UniProt Q9R0K2 (Q9R0K2 as listed by the source): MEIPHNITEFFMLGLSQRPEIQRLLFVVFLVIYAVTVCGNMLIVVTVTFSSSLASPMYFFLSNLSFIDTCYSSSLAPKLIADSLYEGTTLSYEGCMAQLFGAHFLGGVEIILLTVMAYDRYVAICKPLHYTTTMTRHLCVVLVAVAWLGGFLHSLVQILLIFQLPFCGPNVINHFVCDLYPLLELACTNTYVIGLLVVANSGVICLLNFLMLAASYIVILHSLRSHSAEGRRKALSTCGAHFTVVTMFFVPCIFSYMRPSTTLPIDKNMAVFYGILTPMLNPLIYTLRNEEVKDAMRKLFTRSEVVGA
Outline: as §1

[12] = target: T11, UniProt Q9WU86
T11 sequence (whole entry): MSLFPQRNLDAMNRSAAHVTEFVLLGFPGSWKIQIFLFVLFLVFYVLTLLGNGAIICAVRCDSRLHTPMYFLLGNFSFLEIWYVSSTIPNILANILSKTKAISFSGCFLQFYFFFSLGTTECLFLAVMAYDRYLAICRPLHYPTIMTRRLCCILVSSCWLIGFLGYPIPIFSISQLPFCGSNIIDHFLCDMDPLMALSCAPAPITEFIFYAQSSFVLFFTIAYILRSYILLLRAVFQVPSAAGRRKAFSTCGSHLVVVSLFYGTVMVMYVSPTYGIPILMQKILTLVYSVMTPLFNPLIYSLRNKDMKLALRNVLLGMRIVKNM
Outline: as §1

[13] = target: T12, UniProt Q920P1
T12 sequence (whole entry): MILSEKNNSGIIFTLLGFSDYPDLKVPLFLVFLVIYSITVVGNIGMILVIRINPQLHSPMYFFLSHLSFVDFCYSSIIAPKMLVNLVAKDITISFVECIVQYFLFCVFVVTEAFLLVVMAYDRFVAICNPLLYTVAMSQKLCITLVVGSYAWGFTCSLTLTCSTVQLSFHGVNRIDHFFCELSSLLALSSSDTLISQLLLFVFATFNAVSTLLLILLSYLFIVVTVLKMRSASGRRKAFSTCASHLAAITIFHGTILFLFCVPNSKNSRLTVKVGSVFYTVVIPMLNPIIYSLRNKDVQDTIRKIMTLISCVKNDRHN
Outline: as §1

[14] = target: T13, UniProt Q920P2
T13 sequence (whole entry): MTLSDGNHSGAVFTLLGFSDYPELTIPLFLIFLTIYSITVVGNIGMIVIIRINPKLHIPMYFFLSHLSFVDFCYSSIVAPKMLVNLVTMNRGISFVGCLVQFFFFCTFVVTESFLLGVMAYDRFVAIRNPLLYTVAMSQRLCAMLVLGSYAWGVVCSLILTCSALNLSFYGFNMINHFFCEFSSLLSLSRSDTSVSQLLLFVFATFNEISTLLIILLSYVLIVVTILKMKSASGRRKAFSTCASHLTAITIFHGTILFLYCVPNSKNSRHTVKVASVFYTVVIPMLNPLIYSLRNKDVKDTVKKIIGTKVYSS
Outline: as §1

Measured: odorant receptor agonist call;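 further: active if original authors judged signal statistically different from baseline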

CCC(=O)O
not listed: [13] | [14]
inactive: all other assays above

CCCCC(C)=O
not listed: [13] | [14]
inactive: all other assays above

CC12CCC(CC1=O)C2(C)C (configuration not stated)
not listed: [13] | [14]
inactive: all other assays above

c1ccccc1
inactive: all assays above

CCCC(=O)C(C)=O
not listed: [13] | [14]
inactive: all other assays above
